In ChEMBL document CHEMBL4130408, “Photoactivation provides a mechanistic explanation for pan-assay interference behaviour of 2-aminopyrroles in lipoxygenase inhibition” (Eur J Med Chem, 2017):

molecular target: T1, Polyunsaturated fatty acid lipoxygenase ALOX15 (Homo sapiens) (UniProt P16050); test: Inhibition of recombinant human 15-LOX-1 expressed in Escherichia coli BL21(DE3) assessed as residual activity at 50 uM using linoleic acid as substrate preincubated for 10 mins followed by substrate addition
T1 sequence (whole entry): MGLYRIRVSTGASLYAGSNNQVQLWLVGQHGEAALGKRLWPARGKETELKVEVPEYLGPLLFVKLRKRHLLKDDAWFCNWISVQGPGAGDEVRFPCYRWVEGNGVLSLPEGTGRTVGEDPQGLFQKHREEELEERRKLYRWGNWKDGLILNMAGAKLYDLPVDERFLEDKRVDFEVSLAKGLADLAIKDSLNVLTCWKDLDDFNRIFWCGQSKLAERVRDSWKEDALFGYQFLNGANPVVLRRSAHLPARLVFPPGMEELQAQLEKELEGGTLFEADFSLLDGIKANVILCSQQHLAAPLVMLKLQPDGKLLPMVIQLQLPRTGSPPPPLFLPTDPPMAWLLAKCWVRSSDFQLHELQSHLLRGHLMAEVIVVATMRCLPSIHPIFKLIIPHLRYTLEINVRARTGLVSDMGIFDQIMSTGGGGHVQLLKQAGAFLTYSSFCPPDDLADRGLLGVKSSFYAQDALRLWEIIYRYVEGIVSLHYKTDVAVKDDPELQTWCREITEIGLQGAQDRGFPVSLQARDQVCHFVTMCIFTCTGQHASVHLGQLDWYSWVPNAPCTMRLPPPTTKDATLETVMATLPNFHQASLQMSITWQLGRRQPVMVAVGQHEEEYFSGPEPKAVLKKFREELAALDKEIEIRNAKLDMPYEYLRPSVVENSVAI
Outline: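 h-15-LOX-1 (1:100 enzyme stock, 1:400 final) preincubated 10 min at room temperature with inhibitor in 25 mM HEPES pH 7.4, then linoleic acid added to 25 µM final (inhibitor 50 µM final). 13(S)-HpODE formation read as A234 over time, rate taken from linear part within first 16 min; no-inhibitor = 100%, no-enzyme = 0%. Triplicate.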

Activity [%] | SMILES
68.9 | Nc1[nH]c(C(=O)c2ccc(Br)cc2)c(-c2ccc(F)cc2)c1C(=O)NCCc1c[nH]c2ccccc12
84.7 | Nc1[nH]c(C(=O)c2ccccc2)c(-c2ccc(Cl)cc2)c1C(=O)NCCc1c[nH]c2ccccc12
34 | COc1ccc2cccc(-c3c(C(=O)c4ccc(Br)cc4)[nH]c(N)c3C(=O)NC3CCCCC3)c2c1
114 | Nc1[nH]c(C(=O)c2ccccc2)c(-c2cccc(C(F)(F)F)c2)c1C(=O)c1c[nH]c2ccccc12
55.3 | Nc1[nH]c(C(=O)c2ccccc2)c(-c2ccccn2)c1C(=O)c1c[nH]c2ccc(Br)cc12
75.8 | COc1ccc(C(=O)c2[nH]c(N)c(C(=O)c3c[nH]c4ccccc34)c2-c2ccc(F)c(OC)c2)cc1
95 | Nc1[nH]c(C(=O)c2ccc(Br)cc2)c(-c2ccc(Br)cc2)c1C(=O)NC1CC1
94.1 | Nc1[nH]c(C(=O)c2ccccc2)c(-c2ccccc2C(F)(F)F)c1C(=O)c1c[nH]c2ccccc12
63.3 | Nc1[nH]c(C(=O)c2ccc(Br)cc2)c(-c2ccc(Br)cc2)c1C(=O)N1CCCCC1
71 | Nc1[nH]c(C(=O)c2ccc(Br)cc2)c(-c2ccccc2Cl)c1C(=O)NCCc1c[nH]c2ccccc12
92.7 | Nc1[nH]c(C(=O)c2ccccc2)c(-c2c(F)cccc2Cl)c1C(=O)NCCc1c[nH]c2ccccc12
75.6 | COCCNC(=O)c1c(N)[nH]c(C(=O)c2ccc(Br)cc2)c1-c1cccc2ccc(OC)cc12
87.2 | CC(C)(C)C(=O)c1c(N)[nH]c(C(=O)c2ccccc2)c1-c1ccc(Br)cc1
91.7 | Nc1[nH]c(C(=O)c2ccccc2)c(-c2ccc(Cl)c(F)c2)c1C(=O)c1c[nH]c2ccccc12
91.5 | Nc1[nH]c(C(=O)c2ccccc2)c(-c2ccccc2C(F)(F)F)c1C(=O)NCCc1cccs1
58 | COc1ccc(C(=O)c2[nH]c(N)c(C(N)=O)c2-c2ccc(OC)c(OC)c2)cc1
116 | Nc1[nH]c(C(=O)c2ccccc2)c(-c2ccc(F)cc2)c1C(=O)c1c[nH]c2ccccc12
86 | Nc1[nH]c(C(=O)c2ccccc2)c(-c2ccc3ccccc3c2)c1C(=O)NCc1ccc(F)cc1
99.3 | NC(=O)c1c(N)[nH]c(C(=O)c2ccccc2)c1-c1ccc(Br)cc1

Activity [%] | SMILES
91.3 | Nc1[nH]c(C(=O)c2ccccc2)c(-c2ccccc2Br)c1C(=O)NCc1ccc(-c2ccccc2)cc1
73.7 | Nc1[nH]c(C(=O)c2ccccc2)c(-c2cccc3ccccc23)c1C(=O)c1cccs1
85 | Nc1[nH]c(C(=O)c2ccccc2)c(-c2ccccc2C(F)(F)F)c1C(=O)NCc1cccc2ccccc12
104 | Nc1[nH]c2ccccc2c1C(=O)NCCc1ccc(Cl)cc1Cl
63.8 | COc1ccc(-c2c(C(=O)c3ccc(Br)cc3)[nH]c(N)c2C(=O)NCCc2c[nH]c3ccccc23)cc1OC
71.3 | COc1ccc(C(=O)c2[nH]c(N)c(C(=O)NCCc3c[nH]c4ccccc34)c2-c2c(F)cccc2Cl)cc1
104 | Nc1[nH]c(C(=O)c2ccccc2)c(-c2ccc(Br)cc2)c1C(=O)NCCCN1CCOCC1
63.4 | N#Cc1c(N)[nH]c(C(=O)c2ccccc2)c1-c1ccc(Br)cc1
98.8 | COc1cc(-c2c(C(=O)c3ccccc3)[nH]c(N)c2C(N)=O)ccc1O
90.7 | COc1ccc(-c2c(C(=O)c3ccccc3)[nH]c(N)c2C(=O)NCc2ccccc2)cc1OC
88.8 | Nc1[nH]c(C(=O)c2ccccc2)c(-c2ccc(Cl)cc2)c1C(=O)NCc1ccco1
83.1 | Nc1[nH]c(C(=O)c2ccc(Br)cc2)c(-c2ccccc2Br)c1C(=O)NCCc1c[nH]c2ccccc12
86.6 | Nc1[nH]c(C(=O)c2ccccc2)c(-c2ccncc2)c1C(=O)NCc1ccc(Cl)cc1
69.2 | NC(=O)c1c(N)[nH]c(C(=O)c2ccccc2)c1-c1cccc2ccccc12
89.9 | Nc1[nH]c(C(=O)c2ccccc2)c(-c2cccc3ccccc23)c1C(=O)c1c(-c2ccccc2)[nH]c2ccccc12
46.7 | Nc1[nH]c(C(=O)c2ccc(Br)cc2)c(-c2cccc3ccccc23)c1C(=O)NCCc1c[nH]c2ccccc12
122 | Nc1[nH]c(C(=O)c2ccccc2)c(-c2ccc3ccccc3c2)c1C(=O)NCc1ccc(-c2ccccc2)cc1
76.5 | Nc1[nH]c(C(=O)c2ccccc2)c(-c2ccc(Cl)cc2Cl)c1C(=O)NCCC1=CCCCC1
86.3 | COc1ccc2cccc(-c3c(C(=O)c4ccc(Br)cc4)[nH]c(N)c3C(=O)NCc3ccc(F)c(F)c3)c2c1

Continued, molecule first:

SMILES | Activity [%]
COc1ccc(-c2c(C(=O)c3ccccc3)[nH]c(N)c2C(N)=O)cc1OC | 117
Nc1[nH]c(C(=O)c2ccc(Br)cc2)c(-c2ccc(Cl)cc2)c1C(=O)NCCc1c[nH]c2ccccc12 | 19.3
COCCNC(=O)c1c(N)[nH]c(C(=O)c2ccc(Br)cc2)c1-c1ccc(Br)cc1 | 103
COc1ccc(C(=O)c2[nH]c(N)c(C(=O)NCCc3c[nH]c4ccccc34)c2-c2ccccc2C(F)(F)F)cc1 | 97.2
Cc1ccc([C@@H](C)NC(=O)c2c(N)[nH]c(C(=O)c3ccccc3)c2-c2ccccc2C(F)(F)F)cc1 | 96.4
Nc1[nH]c(C(=O)c2ccccc2)c(-c2ccc(Br)cc2)c1C(=O)NCCc1c[nH]c2ccccc12 | 73.5
Nc1[nH]c2cc(C(F)(F)F)ccc2c1C(=O)N1CCN(CCc2ccccc2)CC1 | 109
N#Cc1c(N)[nH]c(C(=O)c2ccccc2)c1-c1ccccc1Br | 62.3
Nc1[nH]c(C(=O)c2ccc(Cl)cc2)c(-c2ccc(Br)cc2)c1C(=O)NCCc1c[nH]c2ccccc12 | 53.3
NC(=O)c1c(N)[nH]c(C(=O)c2ccccc2)c1-c1ccc2ccccc2c1 | 79.1
Cc1ccc(S(=O)(=O)n2c(-c3ccccc3)cc(C(=O)NC3CC3)c2N)cc1 | 92.2
NC(=O)c1c(N)[nH]c(C(=O)c2ccccc2)c1-c1ccccc1Br | 87.4
Nc1[nH]c(C(=O)c2ccccc2)c(-c2ccccc2Br)c1C(=O)NCCc1c[nH]c2ccccc12 | 61.9
Nc1[nH]c(C(=O)c2ccccc2)c(-c2ccccc2C(F)(F)F)c1C(=O)NC1CCCCC1 | 101
NC(=O)c1c(N)[nH]c(C(=O)c2ccccc2)c1-c1ccccc1 | 116
Nc1[nH]c(C(=O)c2ccc(Br)cc2)c(-c2ccc(Cl)cc2Cl)c1C(=O)NCCc1c[nH]c2ccccc12 | 69.3
Nc1[nH]c(C(=O)c2ccccc2)c(-c2ccc3ccccc3c2)c1C(=O)NCCc1ccc(Cl)cc1 | 80.6
NC(=O)c1c(N)[nH]c(C(=O)c2ccccc2)c1-c1ccncc1 | 98.9
COC(=O)c1c(N)[nH]c(C(=O)c2ccccc2)c1-c1ccc(Cl)cc1 | 96
Nc1[nH]c(C(=O)c2ccccc2)c(-c2ccc(F)cc2)c1C(=O)NCCc1c[nH]c2ccccc12 | 59.6

SMILES | Activity [%]
Cc1ccc(-c2c(C(=O)c3ccccc3)[nH]c(N)c2C(=O)NCCc2c[nH]c3ccccc23)cc1 | 33.3
Nc1[nH]c(C(=O)c2ccccc2)c(-c2ccc(Br)cc2)c1C(=O)NC1CC1 | 94.3
CCCCCCCCCCCCCCNC(=O)c1c(N)[nH]c(C(=O)c2ccc(Br)cc2)c1-c1ccc(Br)cc1 | 99.2
Nc1[nH]c(C(=O)c2ccc(Br)cc2)c(-c2ccc(Cl)c(Cl)c2)c1C(=O)NCCc1c[nH]c2ccccc12 | 50
Nc1[nH]c(C(=O)c2ccccc2)c(-c2ccc(Cl)cc2F)c1C(=O)NCCc1c[nH]c2ccccc12 | 74.8
Nc1[nH]c(C(=O)c2ccccc2)c(-c2cccnc2)c1C(=O)c1ccccc1 | 84.9
Cc1ccc([C@H](C)NC(=O)c2c(N)[nH]c(C(=O)c3ccccc3)c2-c2cc(Cl)cc(Cl)c2)cc1 | 77.3
Nc1[nH]c2cc(C(F)(F)F)ccc2c1C(=O)NCc1ccc(F)cc1 | 102
COc1ccc(-c2c(C(=O)c3ccccc3)[nH]c(N)c2C(=O)c2c[nH]c3ccccc23)cc1OC | 82.5
Nc1[nH]c(C(=O)c2ccccc2)c(-c2ccccc2C(F)(F)F)c1C(=O)c1cccs1 | 86.4
Nc1[nH]c(C(=O)c2ccccc2)c(-c2ccc(Cl)cc2Cl)c1C(=O)NCCc1c[nH]c2ccccc12 | 22.8
NC(=O)c1c(N)[nH]c(C(=O)c2ccccc2)c1-c1ccccc1Cl | 114
COC(=O)c1c(N)[nH]c(C(=O)c2ccccc2)c1-c1ccc(Br)cc1 | 94
Nc1[nH]c(C(=O)c2ccccc2)c(-c2ccc(O)cc2)c1C(=O)NCCc1c[nH]c2ccccc12 | 53.3
Nc1[nH]c(C(=O)c2ccccc2)c(-c2ccccc2C(F)(F)F)c1C(=O)NCc1ccc(F)cc1 | 92.2
COc1ccc(C(=O)c2[nH]c(N)c(C(N)=O)c2-c2ccc(O)c(OC)c2)cc1 | 67.1
Nc1[nH]c(C(=O)c2ccccc2)c(-c2ccc3ccccc3c2)c1C(=O)NC1CC1 | 83.5
Nc1[nH]c(C(=O)c2ccccc2)c(-c2ccc(Cl)cc2)c1C(=O)N1CCCC1 | 123
CC(C)(C)C(=O)c1c(N)[nH]c(C(=O)c2ccccc2)c1-c1cc2ccccc2nc1Cl | 104
